# ChEMBL document CHEMBL4138126, “Synthesis, antiproliferative, anti-tubulin activity, and docking study of new 1,2,4-triazoles as potential combretastatin analogues” (Eur J Med Chem, 2017)
# Key:
# HepG2 = assay: Cytotoxicity in human HepG2 cells assessed as reduction in cell viability incubated for 48 hrs by MTT assay; format: functional, cell-based; details: HepG2, 48 h
# Procedure, shortened: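 HepG2 and HL60 (ATCC) grown in DMEM with 10% FBS, 2 mM L-glutamine, penicillin/streptomycin, amphotericin B at 37 °C, 5% CO2. Samples dissolved in DMSO, diluted thousandfold in assay. Cells seeded in serum-free medium, treated with serial concentrations 48 h; MTT 4 h, formazan dissolved in acidified isopropanol, A570. Triplicates averaged; viability relative to untreated/vehicle control.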
# HL-60(TB) = assay: Growth inhibition of human HL-60(TB) cells assessed as cell growth at 10 uM after 48 hrs by sulforhodamine B assay; format: functional; details: HL-60, 48 h, read-out: Activity
# Procedure, shortened: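 Screened by the NCI in its 60-cell-line panel covering nine cancer types, including leukemia. Compounds were added at a single concentration, and the cultures were incubated for 48 h. Results are reported as percent growth inhibition.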
# RPMI-8226 = assay: Growth inhibition of human RPMI8226 cells assessed as cell growth at 10 uM after 48 hrs by sulforhodamine B assay; format: functional; details: RPMI-8226, 48 h, read-out: Activity
# Procedure, shortened: (§1)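 NCI 60-cell-line panel screen (nine cancer types). Compounds added at single concentration 10^-5 M, cultures incubated 48 h; growth inhibition percentages reported.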
# SR = assay: Growth inhibition of human SR cells assessed as cell growth at 10 uM after 48 hrs by sulforhodamine B assay; format: functional; details: read-out: Activity
# Procedure, shortened: (§2)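 NCI 60-cell-line panel from nine tumour types (leukaemia, lung, colon, CNS, melanoma, ovarian, renal, prostate, breast). Each compound was added at one single concentration, and cultures were incubated for 48 h. Results are reported as percent growth inhibition.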
# A549 = assay: Growth inhibition of human A549/ATCC cells assessed as cell growth at 10 uM after 48 hrs by sulforhodamine B assay; format: functional; details: A549, 48 h, read-out: Activity; procedure, shortened: as §1
# EKVX = assay: Growth inhibition of human EKVX cells assessed as cell growth at 10 uM after 48 hrs by sulforhodamine B assay; format: functional; details: read-out: Activity; procedure, shortened: as §1
# HOP-62 = assay: Growth inhibition of human HOP62 cells assessed as cell growth at 10 uM after 48 hrs by sulforhodamine B assay; format: functional; details: HOP-62, 48 h, read-out: Activity; procedure, shortened: as §1
# NCI-H23 = assay: Growth inhibition of human NCI-H23 cells assessed as cell growth at 10 uM after 48 hrs by sulforhodamine B assay; format: functional; details: NCI-H23, 48 h, read-out: Activity; procedure, shortened: as §1
# NCI-H460 = assay: Growth inhibition of human NCI-H460 cells assessed as cell growth at 10 uM after 48 hrs by sulforhodamine B assay; format: functional; details: NCI-H460, 48 h, read-out: Activity; procedure, shortened: as §1
# HCT-116 = assay: Growth inhibition of human HCT116 cells assessed as cell growth at 10 uM after 48 hrs by sulforhodamine B assay; format: functional; details: HCT-116, 48 h, read-out: Activity; procedure, shortened: as §1
# HCT-15 = assay: Growth inhibition of human HCT15 cells assessed as cell growth at 10 uM after 48 hrs by sulforhodamine B assay; format: functional; details: HCT-15, 48 h, read-out: Activity; procedure, shortened: as §1
# HT-29 = assay: Growth inhibition of human HT-29 cells assessed as cell growth at 10 uM after 48 hrs by sulforhodamine B assay; format: functional; details: HT-29, 48 h, read-out: Activity; procedure, shortened: as §1
# SNB-19 = assay: Growth inhibition of human SNB19 cells assessed as cell growth at 10 uM after 48 hrs by sulforhodamine B assay; format: functional; details: SNB-19, 48 h, read-out: Activity; procedure, shortened: as §2
# SNB-75 = assay: Growth inhibition of human SNB75 cells assessed as cell growth at 10 uM after 48 hrs by sulforhodamine B assay; format: functional; details: SNB-75, 48 h, read-out: Activity; procedure, shortened: as §2
# Malme-3M = assay: Growth inhibition of human MALME-3M cells assessed as cell growth at 10 uM after 48 hrs by sulforhodamine B assay; format: functional; details: read-out: Activity; procedure, shortened: as §1
# MDA-MB-435 = assay: Growth inhibition of human MDA-MB-435 cells assessed as cell growth at 10 uM after 48 hrs by sulforhodamine B assay; format: functional; details: MDA-MB-435, 48 h, read-out: Activity; procedure, shortened: as §1
# IGROV-1 = assay: Growth inhibition of human IGROV1 cells assessed as cell growth at 10 uM after 48 hrs by sulforhodamine B assay; format: functional; details: IGROV-1, 48 h, read-out: Activity; procedure, shortened: as §1
# OVCAR-3 = assay: Growth inhibition of human OVCAR3 cells assessed as cell growth at 10 uM after 48 hrs by sulforhodamine B assay; format: functional; details: OVCAR-3, 48 h, read-out: Activity; procedure, shortened: as §1
# OVCAR-5 = assay: Growth inhibition of human OVCAR5 cells assessed as cell growth at 10 uM after 48 hrs by sulforhodamine B assay; format: functional; details: OVCAR-5, 48 h, read-out: Activity; procedure, shortened: as §1
# NCI/ADR-RES = assay: Growth inhibition of human NCI-ADR-RES cells assessed as cell growth at 10 uM after 48 hrs by sulforhodamine B assay; format: functional; details: read-out: Activity; procedure, shortened: as §1
# SK-OV-3 = assay: Growth inhibition of human SKOV3 cells assessed as cell growth at 10 uM after 48 hrs by sulforhodamine B assay; format: functional; details: SK-OV-3, 48 h, read-out: Activity; procedure, shortened: as §1
# A498 = assay: Growth inhibition of human A498 cells assessed as cell growth at 10 uM after 48 hrs by sulforhodamine B assay; format: functional; details: A498, 48 h, read-out: Activity; procedure, shortened: as §1
# ACHN = assay: Growth inhibition of human ACHN cells assessed as cell growth at 10 uM after 48 hrs by sulforhodamine B assay; format: functional; details: read-out: Activity; procedure, shortened: as §1
# RXF 393 = assay: Growth inhibition of human RXF393 cells assessed as cell growth at 10 uM after 48 hrs by sulforhodamine B assay; format: functional; details: RXF 393, 48 h, read-out: Activity; procedure, shortened: as §1
# UO-31 = assay: Growth inhibition of human UO31 cells assessed as cell growth at 10 uM after 48 hrs by sulforhodamine B assay; format: functional; details: UO-31, 48 h, read-out: Activity; procedure, shortened: as §2
# DU-145 = assay: Growth inhibition of human DU145 cells assessed as cell growth at 10 uM after 48 hrs by sulforhodamine B assay; format: functional; details: DU-145, 48 h, read-out: Activity; procedure, shortened: as §1
# MDA-MB-231 = assay: Growth inhibition of human MDA-MB-231 cells assessed as cell growth at 10 uM after 48 hrs by sulforhodamine B assay; format: functional; details: MDA-MB-231, 48 h, read-out: Activity; procedure, shortened: as §1
# Hs-578T = assay: Growth inhibition of human Hs 578T cells assessed as cell growth at 10 uM after 48 hrs by sulforhodamine B assay; format: functional; details: read-out: Activity; procedure, shortened: as §1
# BT-549 = assay: Growth inhibition of human BT549 cells assessed as cell growth at 10 uM after 48 hrs by sulforhodamine B assay; format: functional; details: BT-549, 48 h, read-out: Activity; procedure, shortened: as §1
# MDA-MB-468 = assay: Growth inhibition of human MDA-MB-468 cells assessed as cell growth at 10 uM after 48 hrs by sulforhodamine B assay; format: functional; details: MDA-MB-468, 48 h, read-out: Activity; procedure, shortened: as §1
# CCRF-CEM = assay: Growth inhibition of human CCRF-CEM cells assessed as cell growth at 10 uM after 48 hrs by sulforhodamine B assay; format: functional; details: read-out: Activity; procedure, shortened: as §1
# MOLT-4 = assay: Growth inhibition of human MOLT4 cells assessed as cell growth at 10 uM after 48 hrs by sulforhodamine B assay; format: functional; details: MOLT-4, 48 h, read-out: Activity; procedure, shortened: as §1
Structure (SMILES),growth at 10 µM (HL-60(TB)),growth at 10 µM (RPMI-8226),growth at 10 µM (SR),growth at 10 µM (A549),growth at 10 µM (EKVX),growth at 10 µM (HOP-62),growth at 10 µM (NCI-H23),growth at 10 µM (NCI-H460),growth at 10 µM (HCT-116),growth at 10 µM (HCT-15),growth at 10 µM (HT-29),growth at 10 µM (SNB-19),growth at 10 µM (SNB-75),growth at 10 µM (Malme-3M),growth at 10 µM (MDA-MB-435),growth at 10 µM (IGROV-1),growth at 10 µM (OVCAR-3),growth at 10 µM (OVCAR-5),growth at 10 µM (NCI/ADR-RES),growth at 10 µM (SK-OV-3),other results
CCOc1ccc(-n2nc(C(=O)Nc3ccc(F)c(F)c3F)nc2-c2cc(OC)c(OC)c(OC)c2)cc1,81.5%,87.2%,86.5%,85.7%,78.5%,86.5%,97.5%,104%,73.4%,64.3%,87.8%,88.3%,68.3%,86.9%,90%,95.6%,91.6%,81.5%,88.6%,85%,IC50 (HepG2): 10.8 µM; growth at 10 µM (A498): 88.7%; growth at 10 µM (ACHN): 85.2%; growth at 10 µM (RXF 393): 89.9%; growth at 10 µM (UO-31): 51.5%; growth at 10 µM (DU-145): 105%; growth at 10 µM (MDA-MB-231): 73.6%; growth at 10 µM (Hs-578T): 80.7%; growth at 10 µM (BT-549): 78.9%; growth at 10 µM (MDA-MB-468): 90.2%
CCOc1ccc(-n2nc(C(=O)NCc3cccc(OC)c3)nc2-c2cc(OC)c(OC)c(OC)c2)cc1,91%,84.3%,72.5%,73.2%,89.1%,72.4%,94.3%,102%,96%,90%,73.5%,90.1%,53.2%,97.7%,92.5%,80.4%,93.5%,120%,82.5%,85.8%,IC50 (HepG2): 1.9 µM; growth at 10 µM (CCRF-CEM): 94.2%; growth at 10 µM (MOLT-4): 69.9%; growth at 10 µM (A498): 98.1%; growth at 10 µM (ACHN): 97.5%; growth at 10 µM (RXF 393): 92.5%; growth at 10 µM (UO-31): 44.3%; growth at 10 µM (DU-145): 107%; growth at 10 µM (MDA-MB-231): 76.3%; growth at 10 µM (Hs-578T): 93.3%; growth at 10 µM (BT-549): 92.6%; growth at 10 µM (MDA-MB-468): 87.7%
CCOc1ccc(-n2nc(C(=O)Nc3ccccc3)nc2-c2cc(OC)c(OC)c(OC)c2)cc1,32.9%,47.4%,17%,41.4%,53.2%,55.7%,66.6%,27.9%,21.2%,35.4%,13%,55.8%,35.1%,54.5%,0.19%,55.1%,43.2%,84.1%,45.7%,51%,IC50 (HepG2): 41.8 µM; growth at 10 µM (CCRF-CEM): 50.8%; growth at 10 µM (MOLT-4): 42.9%; growth at 10 µM (A498): 10.3%; growth at 10 µM (ACHN): 62.8%; growth at 10 µM (RXF 393): 69.2%; growth at 10 µM (UO-31): 37.7%; growth at 10 µM (DU-145): 89.6%; growth at 10 µM (MDA-MB-231): 43.9%; growth at 10 µM (Hs-578T): 39.6%; growth at 10 µM (BT-549): 60.9%; growth at 10 µM (MDA-MB-468): 42.5%
CCOc1ccc(-n2nc(C(=O)Nc3ccccc3OC)nc2-c2cc(OC)c(OC)c(OC)c2)cc1,73.2%,68.2%,65.7%,77.3%,76.3%,86.5%,97.8%,83.4%,72.7%,80.8%,74%,88.5%,66.6%,99.8%,86.9%,99.3%,95.6%,82.4%,85.3%,88.8%,growth at 10 µM (CCRF-CEM): 94%; growth at 10 µM (MOLT-4): 76.5%; growth at 10 µM (A498): 83.8%; growth at 10 µM (ACHN): 79.3%; growth at 10 µM (RXF 393): 88.4%; growth at 10 µM (UO-31): 59.6%; growth at 10 µM (DU-145): 95.6%; growth at 10 µM (MDA-MB-231): 44.5%; growth at 10 µM (Hs-578T): 81.5%; growth at 10 µM (BT-549): 77.6%; growth at 10 µM (MDA-MB-468): 92.3%
